{"source": "ChEMBL document CHEMBL1147105", "about": "“In vitro and in vivo activities of PD 0305970 and PD 0326448, new bacterial gyrase/topoisomerase inhibitors with potent antibacterial activities versus multidrug-resistant gram-positive and fastidious organism groups” (2007)", "key": {"Streptococcus equinus": {"system": "Streptococcus equinus", "experiment": "Antibacterial activity against Streptococcus bovis", "type": "functional", "in_short": "(§1)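 Broth microdilution MIC following CLSI guidelines, in cation-adjusted Mueller-Hinton broth with 3% lysed horse blood. Plates incubated at 35°C. Clinical isolates and reference strains, with identity confirmed by standard microbiological methods.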"}, "Bacteroides ovatus": {"system": "Bacteroides ovatus", "experiment": "Antibacterial activity against Bacteroides ovatus", "type": "functional", "in_short": "(§2)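 Anaerobic broth microdilution MIC following CLSI guidelines, in supplemented Brucella broth. Run in an anaerobe chamber under 5% CO2, 5% H2 and 90% N2 at 35°C, and read after 48 h. Reported as MIC range, MIC50 and MIC90.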"}, "[1]": {"system": "Peptostreptococcus anaerobius", "experiment": "Antibacterial activity against Peptostreptococcus anaerobius", "type": "functional", "in_short": "as §2"}, "Neisseria gonorrhoeae": {"system": "Neisseria gonorrhoeae", "experiment": "Antibacterial activity against Neisseria gonorrhoeae", "type": "functional", "in_short": "(§3)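 MIC by broth microdilution in gonococcal broth, incubated at 35°C in 5% CO2. Reported as MIC range, MIC50 and MIC90.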"}, "Pseudomonas aeruginosa": {"system": "Pseudomonas aeruginosa", "experiment": "Antibacterial activity against Pseudomonas aeruginosa", "type": "functional", "in_short": "(§4)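 Broth microdilution MIC following CLSI guidelines, in cation-adjusted Mueller-Hinton broth, incubated at 35°C. Recent clinical isolates and reference strains, with identity confirmed by automated and standard microbiological methods. Results reported as MIC range, MIC50 and MIC90.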"}, "Streptococcus mitis": {"system": "Streptococcus mitis", "experiment": "Antibacterial activity against Streptococcus mitis", "type": "functional", "in_short": "as §1"}, "Proteus mirabilis": {"system": "Proteus mirabilis", "experiment": "Antibacterial activity against Proteus mirabilis", "type": "functional", "in_short": "as §4"}, "[2]": {"system": "Bacteroides thetaiotaomicron", "experiment": "Antibacterial activity against Bacteroides thetaiotaomicron", "type": "functional", "in_short": "as §2"}, "[3]": {"system": "Parabacteroides distasonis", "experiment": "Antimicrobial activity against Bacteroides distasonis", "type": "functional", "in_short": "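Anaerobic broth microdilution MIC following CLSI guidelines, in supplemented Brucella broth. Incubated at 35°C in a chamber under 5% CO2, 5% H2 and 90% N2. Read after 48 h.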"}, "Prevotella buccae": {"system": "Prevotella buccae", "experiment": "Antibacterial activity against Prevotella buccae", "type": "functional", "settings": "Segatella buccae", "in_short": "as §2"}, "Neisseria meningitidis": {"system": "Neisseria meningitidis", "experiment": "Antibacterial activity against Neisseria meningitidis", "type": "functional", "in_short": "as §3"}, "Enterococcus faecium": {"system": "Enterococcus faecium", "experiment": "Antibacterial activity against Enterococcus faecium", "type": "functional", "in_short": "(§5)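 Broth microdilution MIC per CLSI guidelines, incubated at 35°C. Cation-adjusted Mueller-Hinton broth for nonfastidious organisms and staphylococci. Streptococci tested in the same broth with 3% lysed horse blood. Anaerobes tested in supplemented Brucella broth inside an anaerobe chamber (5% CO2, 5% H2, 90% N2), read after 48 h. Strains were mainly recent clinical isolates with confirmed identity.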"}, "Corynebacterium sp.": {"system": "Corynebacterium sp.", "experiment": "Antibacterial activity against Corynebacterium sp.", "type": "functional", "in_short": "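Broth microdilution MIC following CLSI guidelines, in cation-adjusted Mueller-Hinton broth containing 3% lysed horse blood, incubated at 35°C. Clinical isolates with identity confirmed. Reported as MIC range, MIC50 and MIC90.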"}, "Enterococcus faecalis [4]": {"system": "Enterococcus faecalis", "experiment": "Antibacterial activity against beta-lactamase positive Enterococcus faecalis", "type": "functional", "in_short": "(§6)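 MIC by CLSI broth microdilution for nonfastidious organisms, in cation-adjusted Mueller-Hinton broth incubated at 35°C.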"}, "Serratia marcescens": {"system": "Serratia marcescens", "experiment": "Antibacterial activity against Serratia marcescens", "type": "functional", "in_short": "as §4"}, "Enterobacter cloacae": {"system": "Enterobacter cloacae", "experiment": "Antibacterial activity against Enterobacter cloacae", "type": "functional", "in_short": "as §4"}, "Streptococcus salivarius": {"system": "Streptococcus salivarius", "experiment": "Antibacterial activity against Streptococcus salivarius", "type": "functional", "in_short": "as §1"}, "Morganella morganii": {"system": "Morganella morganii", "experiment": "Antibacterial activity against Morganella morganii", "type": "functional", "in_short": "as §4"}, "Prevotella bivia": {"system": "Prevotella bivia", "experiment": "Antibacterial activity against Prevotella bivia", "type": "functional", "in_short": "as §2"}, "Enterococcus faecalis [5]": {"system": "Enterococcus faecalis", "experiment": "Antibacterial activity against VanB-resistant Enterococcus faecalis", "type": "functional", "in_short": "as §5"}, "Salmonella typhimurium": {"system": "Salmonella typhimurium", "experiment": "Antibacterial activity against Salmonella enterica serovar Typhimurium", "type": "functional, Salmonella enterica subsp. enterica serovar Typhimurium", "in_short": "as §4"}, "Prevotella corporis": {"system": "Prevotella corporis", "experiment": "Antibacterial activity against Prevotella corporis", "type": "functional", "in_short": "as §2"}, "Finegoldia magna": {"system": "Finegoldia magna", "experiment": "Antibacterial activity against Peptostreptococcus magnus", "type": "functional", "in_short": "as §2"}, "Cutibacterium acnes": {"system": "Cutibacterium acnes", "experiment": "Antibacterial activity against Propionibacterium acnes", "type": "functional"}, "Legionella pneumophila": {"system": "Legionella pneumophila", "experiment": "Antibacterial activity against Legionella pneumophila", "type": "functional", "in_short": "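Broth microdilution MIC per CLSI guidelines, run in buffered yeast extract α-ketoglutarate broth at 35°C and read after 48 h.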"}, "Moraxella catarrhalis": {"system": "Moraxella catarrhalis", "experiment": "Antibacterial activity against beta-lactamase negative Moraxella catarrhalis", "type": "functional"}, "[6]": {"system": "Fusobacterium necrophorum", "experiment": "Antibacterial activity against Fusobacterium necrophorum", "type": "functional", "in_short": "as §2"}, "Klebsiella pneumoniae": {"system": "Klebsiella pneumoniae", "experiment": "Antibacterial activity against beta-lactamase positive Klebsiella pneumoniae", "type": "functional", "in_short": "as §6"}, "Haemophilus influenzae": {"system": "Haemophilus influenzae", "experiment": "Antibacterial activity against beta-lactamase positive Haemophilus influenzae", "type": "functional", "in_short": "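Broth microdilution MIC following CLSI guidelines, in Haemophilus test medium at 35°C.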"}, "Staphylococcus aureus": {"system": "Staphylococcus aureus", "experiment": "Antibacterial activity against oxacillin-susceptible Staphylococcus aureus", "type": "functional", "in_short": "as §6"}, "Hoylesella oralis": {"system": "Hoylesella oralis", "experiment": "Antibacterial activity against Prevotella oralis", "type": "functional", "in_short": "as §2"}, "Shigella sonnei": {"system": "Shigella sonnei", "experiment": "Antibacterial activity against Shigella sonnei", "type": "functional", "in_short": "as §4"}, "[7]": {"system": "Staphylococcus epidermidis", "experiment": "Antibacterial activity against oxacillin-resistant Staphylococcus epidermidis", "type": "functional", "in_short": "as §5"}}}
{"smiles": "C[C@H]1NCc2cc(-c3ccc4c(=O)c(C(=O)O)cn(C5CC5)c4c3OC(F)F)ccc21", "note": "[GARENOXACIN]", "values": [{"measurement": "MIC50", "setting": "Streptococcus equinus", "result": 0.25, "unit": "µg/mL"}, {"measurement": "MIC90", "setting": "Streptococcus equinus", "result": 0.25, "unit": "µg/mL"}, {"measurement": "MIC50", "setting": "Bacteroides ovatus", "result": 2, "unit": "µg/mL"}, {"measurement": "MIC90", "setting": "Bacteroides ovatus", "result": 4, "unit": "µg/mL"}, {"measurement": "MIC", "setting": "[1]", "result": 0.015, "unit": "µg/mL"}, {"measurement": "MIC50", "setting": "Neisseria gonorrhoeae", "result": 0.004, "unit": "µg/mL"}, {"measurement": "MIC90", "setting": "Neisseria gonorrhoeae", "result": 0.004, "unit": "µg/mL"}, {"measurement": "MIC50", "setting": "Pseudomonas aeruginosa", "result": 2, "unit": "µg/mL"}, {"measurement": "MIC90", "setting": "Pseudomonas aeruginosa", "result": "> 64", "unit": "µg/mL"}, {"measurement": "MIC50", "setting": "Streptococcus mitis", "result": 0.125, "unit": "µg/mL"}, {"measurement": "MIC90", "setting": "Streptococcus mitis", "result": 0.25, "unit": "µg/mL"}, {"measurement": "MIC50", "setting": "Proteus mirabilis", "result": 0.5, "unit": "µg/mL"}, {"measurement": "MIC90", "setting": "Proteus mirabilis", "result": 16, "unit": "µg/mL"}, {"measurement": "MIC50", "setting": "[2]", "result": 2, "unit": "µg/mL"}, {"measurement": "MIC90", "setting": "[2]", "result": 4, "unit": "µg/mL"}, {"measurement": "MIC50", "setting": "[3]", "result": 2, "unit": "µg/mL"}, {"measurement": "MIC90", "setting": "[3]", "result": 4, "unit": "µg/mL"}, {"measurement": "MIC50", "setting": "Prevotella buccae", "result": 0.25, "unit": "µg/mL"}, {"measurement": "MIC90", "setting": "Prevotella buccae", "result": 1, "unit": "µg/mL"}, {"measurement": "MIC50", "setting": "Neisseria meningitidis", "result": 0.004, "unit": "µg/mL"}, {"measurement": "MIC90", "setting": "Neisseria meningitidis", "result": 0.004, "unit": "µg/mL"}, {"measurement": "MIC50", "setting": "Enterococcus faecium", "result": 8, "unit": "µg/mL"}, {"measurement": "MIC90", "setting": "Enterococcus faecium", "result": 32, "unit": "µg/mL"}, {"measurement": "MIC50", "setting": "Corynebacterium sp.", "result": 0.25, "unit": "µg/mL"}, {"measurement": "MIC90", "setting": "Corynebacterium sp.", "result": 64, "unit": "µg/mL"}, {"measurement": "MIC", "setting": "Enterococcus faecalis [4]", "result": 0.125, "unit": "µg/mL"}, {"measurement": "MIC50", "setting": "Serratia marcescens", "result": 1, "unit": "µg/mL"}, {"measurement": "MIC90", "setting": "Serratia marcescens", "result": 8, "unit": "µg/mL"}, {"measurement": "MIC50", "setting": "Enterobacter cloacae", "result": 0.125, "unit": "µg/mL"}, {"measurement": "MIC90", "setting": "Enterobacter cloacae", "result": 2, "unit": "µg/mL"}, {"measurement": "MIC50", "setting": "Streptococcus salivarius", "result": 0.125, "unit": "µg/mL"}, {"measurement": "MIC90", "setting": "Streptococcus salivarius", "result": 0.25, "unit": "µg/mL"}, {"measurement": "MIC50", "setting": "Morganella morganii", "result": 2, "unit": "µg/mL"}, {"measurement": "MIC90", "setting": "Morganella morganii", "result": 32, "unit": "µg/mL"}, {"measurement": "MIC50", "setting": "Prevotella bivia", "result": 0.25, "unit": "µg/mL"}, {"measurement": "MIC90", "setting": "Prevotella bivia", "result": 1, "unit": "µg/mL"}, {"measurement": "MIC50", "setting": "Enterococcus faecalis [5]", "result": 2, "unit": "µg/mL"}, {"measurement": "MIC90", "setting": "Enterococcus faecalis [5]", "result": 8, "unit": "µg/mL"}, {"measurement": "MIC50", "setting": "Salmonella typhimurium", "result": 0.03, "unit": "µg/mL"}, {"measurement": "MIC90", "setting": "Salmonella typhimurium", "result": 0.125, "unit": "µg/mL"}, {"measurement": "MIC50", "setting": "Prevotella corporis", "result": 0.25, "unit": "µg/mL"}, {"measurement": "MIC90", "setting": "Prevotella corporis", "result": 1, "unit": "µg/mL"}, {"measurement": "MIC", "setting": "Finegoldia magna", "result": 0.015, "unit": "µg/mL"}, {"measurement": "MIC50", "setting": "Cutibacterium acnes", "result": 1, "unit": "µg/mL"}, {"measurement": "MIC90", "setting": "Cutibacterium acnes", "result": 2, "unit": "µg/mL"}, {"measurement": "MIC50", "setting": "Legionella pneumophila", "result": 0.002, "unit": "µg/mL"}, {"measurement": "MIC90", "setting": "Legionella pneumophila", "result": 0.008, "unit": "µg/mL"}, {"measurement": "MIC50", "setting": "Moraxella catarrhalis", "result": 0.03, "unit": "µg/mL"}, {"measurement": "MIC90", "setting": "Moraxella catarrhalis", "result": 0.03, "unit": "µg/mL"}, {"measurement": "MIC", "setting": "[6]", "result": 0.125, "unit": "µg/mL"}, {"measurement": "MIC50", "setting": "Klebsiella pneumoniae", "result": 1, "unit": "µg/mL"}, {"measurement": "MIC90", "setting": "Klebsiella pneumoniae", "result": 64, "unit": "µg/mL"}, {"measurement": "MIC50", "setting": "Haemophilus influenzae", "result": 0.015, "unit": "µg/mL"}, {"measurement": "MIC90", "setting": "Haemophilus influenzae", "result": 0.03, "unit": "µg/mL"}, {"measurement": "MIC50", "setting": "Staphylococcus aureus", "result": 0.06, "unit": "µg/mL"}, {"measurement": "MIC90", "setting": "Staphylococcus aureus", "result": 0.06, "unit": "µg/mL"}, {"measurement": "MIC50", "setting": "Hoylesella oralis", "result": 0.25, "unit": "µg/mL"}, {"measurement": "MIC90", "setting": "Hoylesella oralis", "result": 1, "unit": "µg/mL"}, {"measurement": "MIC50", "setting": "Shigella sonnei", "result": 0.03, "unit": "µg/mL"}, {"measurement": "MIC90", "setting": "Shigella sonnei", "result": 0.125, "unit": "µg/mL"}, {"measurement": "MIC50", "setting": "[7]", "result": 2, "unit": "µg/mL"}, {"measurement": "MIC90", "setting": "[7]", "result": 32, "unit": "µg/mL"}]}
